In ChEMBL document CHEMBL5252513, “Identification of a Benzoisoxazoloazepine Inhibitor (CPI-0610) of the Bromodomain and Extra-Terminal (BET) Family as a Candidate for Human Clinical Trials” (J Med Chem, 2016):
pIC50: −log10 of the molar value. Activity calls are given as the source filed them. The calls are words filed in the database; no cut-off is given here.

How the values were obtained:
[1] = Volume of distribution at steady state in rat at 1 mg/kg,iv; assay type: ADME, organism-based; details: in vivo, read-out: Vdss
[2] = Toxicity in rat assessed as lymphoid depletion at 2 to 20 mg/kg,po QD consecutive for 14 days followed by 2 weeks recovery period; assay type: organism-based; details: in vivo, 336 h, dose 2-20 mg/kg, time 14 day
In short: (§1)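 Oral suspension given once daily for 14 consecutive days (rat 2, 6, 20 mg/kg; dog 2, 4, 6 mg/kg) in dose range-finding and GLP repeat-dose studies, GLP arms with an added 2-week recovery period; histopathology and clinical pathology findings recorded.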

[3] = Cmax in human patient with progression lymphoma at 300 mg,po QD consecutively for 14 days; assay type: ADME; set-up: time 14 day, dose 300 mg, route po; details: in vivo
In short: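 Phase I trial in patients with hematologic malignancies, oral dosing once daily with escalating cohorts; values are from the 300 mg dose on day 14. AUC0-24 was taken as exposure over 24 h. Apparent clearance was calculated as Dose/AUC0-24.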

MV4-11 [4] = experiment: In vivo inhibition of BRD4 in human MV4-11 cells xenografted in BALB/c mouse assessed as reduction in cellular MYC mRNA expression level in plasma at 15 mg/kg,sc BID and measured at 4 hrs by PCR anlaysis; assay type: functional, organism-based
In short: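 Pharmacodynamic study in MV-4-11 AML mouse xenograft. Dosing was 15 mg/kg subcutaneous twice daily. At 4, 8 and 12 h after the second dose, MYC mRNA was measured against vehicle, and compound levels were measured in plasma and tumor. Free plasma concentration was estimated alongside total levels.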

MV4-11 [5] = experiment: Antitumor activity against human MV4-11 cells xenografted in BALB/c mouse assessed as tumor growth inhibition at 30 mg/kg,po BID for 28 days; assay type: functional; details: MV4-11, 672 h, time 28 day, read-out: TGI
In short: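 Single-agent efficacy in MV-4-11 AML mouse xenograft. Tumor volume (mm3) and percent body-weight change were tracked over the treatment days.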

[6] = Clearance in dog assessed as liver blood flow at 0.5 mg/kg,iv; assay type: ADME, organism-based, Canis lupus familiaris; details: in vivo
[7] = Half life in human patient with progression lymphoma at 300 mg,po QD consecutively for 14 days; assay type: ADME; details: in vivo, time 14 day
[8] = AUC (0 to infinity) in dog at 2.5 mg/kg,po; assay type: ADME, organism-based, Canis lupus familiaris; set-up: dose 2.5 mg/kg, route po; details: in vivo
Peregrin = target: T1, Peregrin (Homo sapiens, UniProt P55201); experiment: Displacement of biotinylated JQ1 from BRPF1 bromodomain (unknown origin) incubated for 20 mins by AlphaLISA assay
T1 sequence (P55201 whole entry): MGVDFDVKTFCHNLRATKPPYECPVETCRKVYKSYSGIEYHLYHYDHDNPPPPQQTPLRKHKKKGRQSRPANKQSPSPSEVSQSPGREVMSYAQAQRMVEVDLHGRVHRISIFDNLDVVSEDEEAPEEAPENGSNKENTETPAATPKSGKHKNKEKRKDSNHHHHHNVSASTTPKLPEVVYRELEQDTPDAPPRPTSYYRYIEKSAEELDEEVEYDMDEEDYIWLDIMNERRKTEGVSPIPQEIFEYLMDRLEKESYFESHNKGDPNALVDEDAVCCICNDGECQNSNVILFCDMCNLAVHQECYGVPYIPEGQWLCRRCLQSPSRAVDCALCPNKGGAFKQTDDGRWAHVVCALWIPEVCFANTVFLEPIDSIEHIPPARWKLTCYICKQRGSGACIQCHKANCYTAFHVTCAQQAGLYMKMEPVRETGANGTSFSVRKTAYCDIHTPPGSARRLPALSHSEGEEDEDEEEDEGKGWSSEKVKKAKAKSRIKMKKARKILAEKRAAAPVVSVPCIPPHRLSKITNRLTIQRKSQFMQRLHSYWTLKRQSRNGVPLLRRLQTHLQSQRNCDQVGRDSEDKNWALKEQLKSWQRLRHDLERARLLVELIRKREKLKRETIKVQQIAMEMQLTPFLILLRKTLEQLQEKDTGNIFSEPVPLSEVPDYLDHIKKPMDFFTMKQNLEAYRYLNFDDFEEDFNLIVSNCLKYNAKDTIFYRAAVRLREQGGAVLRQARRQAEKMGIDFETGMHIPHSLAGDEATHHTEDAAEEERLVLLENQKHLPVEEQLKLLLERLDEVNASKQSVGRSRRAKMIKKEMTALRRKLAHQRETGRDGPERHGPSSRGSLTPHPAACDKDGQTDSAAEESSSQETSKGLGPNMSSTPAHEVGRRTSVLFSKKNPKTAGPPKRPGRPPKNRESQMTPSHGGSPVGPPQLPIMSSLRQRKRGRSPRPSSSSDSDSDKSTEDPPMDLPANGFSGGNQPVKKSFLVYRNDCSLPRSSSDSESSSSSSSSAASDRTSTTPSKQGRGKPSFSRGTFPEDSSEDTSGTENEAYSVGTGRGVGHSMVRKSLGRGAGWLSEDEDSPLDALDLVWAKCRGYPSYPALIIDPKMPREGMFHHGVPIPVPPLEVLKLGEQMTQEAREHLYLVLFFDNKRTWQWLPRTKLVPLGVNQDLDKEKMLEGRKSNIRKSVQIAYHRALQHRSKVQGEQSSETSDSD

[9] = Toxicity in rat assessed as hypocellularity of bone marrow with associated anemia and thrombocytopenia at 2 to 20 mg/kg,po QD consecutive for 14 days followed by 2 weeks recovery period; assay type: organism-based; details: in vivo, 336 h, dose 2-20 mg/kg, time 14 day; in short: as §1
[10] = Oral bioavailability in rat at 5 mg/kg; assay type: ADME, organism-based; details: in vivo
[11] = Toxicity against BALB/c mouse plasma xenografted with human MV4-11 cells assessed as body weight loss at 10 mg/kg,sc BID in presence of doxorubicin at 2 mg/kg,iv BIW for 28 days; assay type: organism-based; details: in vivo, 672 h, time 28 day
In short: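 MV-4-11 acute myeloid leukemia mouse xenograft; BET inhibitor given subcutaneously 10 mg/kg twice daily, doxorubicin 2 mg/kg IV twice weekly, alone or combined, for 28 days; body weight change (%) tracked over treatment against vehicle.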

[12] = target: T2, Bromodomain-containing protein 9 (Homo sapiens, UniProt Q9H8M2); experiment: Displacement of biotinylated JQ1 from BRD9 bromodomain (unknown origin) incubated for 20 mins by AlphaLISA assay
T2 sequence (Q9H8M2 whole entry): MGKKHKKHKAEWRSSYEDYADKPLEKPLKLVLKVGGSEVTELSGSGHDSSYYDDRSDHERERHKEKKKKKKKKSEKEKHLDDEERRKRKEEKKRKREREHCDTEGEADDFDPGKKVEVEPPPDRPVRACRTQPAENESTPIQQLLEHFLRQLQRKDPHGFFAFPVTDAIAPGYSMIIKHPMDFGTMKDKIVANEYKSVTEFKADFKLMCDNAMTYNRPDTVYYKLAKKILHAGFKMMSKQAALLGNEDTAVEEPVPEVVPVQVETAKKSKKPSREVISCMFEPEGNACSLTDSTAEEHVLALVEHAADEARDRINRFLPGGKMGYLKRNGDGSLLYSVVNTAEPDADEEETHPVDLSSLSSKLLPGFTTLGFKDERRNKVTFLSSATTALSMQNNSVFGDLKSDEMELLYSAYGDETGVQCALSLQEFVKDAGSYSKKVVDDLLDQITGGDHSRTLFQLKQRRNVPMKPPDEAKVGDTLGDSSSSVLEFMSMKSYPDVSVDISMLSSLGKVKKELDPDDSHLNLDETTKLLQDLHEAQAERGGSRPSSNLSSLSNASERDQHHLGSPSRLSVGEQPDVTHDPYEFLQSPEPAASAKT

Vd [1]: 1.3 L/kg
Cmax [3]: 5.9 µM
QH [6]: 6%
half-life [7]: 23 h
AUC(0-inf) [8]: 28 µM·h
pIC50 (Peregrin): < 4.70
bioavailability [10]: 76%
pIC50 [12]: < 4.10
SMILES: Cc1noc2c1-c1ccccc1C(c1ccc(Cl)cc1)=N[C@H]2CC(N)=O [PELABRESIB]
Activity [2]: Toxic
inhibition (MV4-11 [4]): Active
inhibition in vivo at 30 mg/kg (MV4-11 [5]): 80%
Activity [9]: Toxic
Activity [11]: Non-Toxic
